Source: PubChem
CHOP UPR activ = activators of apoptotic CHOP UPR arm, primary screen, cell-based, CHO-CHOP luciferase reporter, luminescence, uHTS; 0.34% of 330,000 active; activation, % at 10 µM; UPR activation; percent of tunicamycin response over DMSO baseline; AID 449763, 2010;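 active means at 10 µM dose, activation of 40% or more, normalized to positive control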;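 further: 100% = tunicamycin at 10 µg/mL and 0% = DMSO alone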
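Assay system: CHO cells with stable CHOP pathway luciferase reporter; Buffer or medium: F12 plus 10% serum; Times: 16-18 h cell attachment, then 6 h compound exposure, 37 °C; Signal: luciferase luminescence; Read-out basis: percent activation relative to tunicamycin control; Control set: tunicamycin high control, DMSO low control.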
Mdm2 MdmX PPI = inhibitors of human Mdm2-MdmX association, primary screen, cell-based, luminescence, split luciferase, SaOS-2, uHTS | 3% of 330,000 active | inhibition, % at 8 µM | Protein Mdm4 (Homo sapiens) + E3 ubiquitin-protein ligase Mdm2 (Homo sapiens), … | SaOS-2 split-luciferase Mdm2/MdmX complementation | AID 485346, 2010;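 active means inhibition of at least 50% at 8 µM in the primary screen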
T cruzi inh = inhibitors of intracellular T. cruzi growth, primary screen, luminescence, NIH3T3 host cells | T. cruzi beta-gal in NIH3T3, 90 h | inhibition, % (test concentration not listed) | 1.4% of 300,000 active;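 active means mean inhibition across valid replicates above about 55%, limit read from the data; inconclusive means mean below that limit but half or more replicates reach it; inactive means mean below it, under half of replicates reach it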;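 further: signal also drops with host cell toxicity which is not excluded here; 0% = plate median of DMSO wells and 100% = zero luminescence signal; higher percent means less beta-gal luminescence so fewer parasites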
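assay system = mouse NIH/3T3 fibroblasts infected with β-gal-expressing T. cruzi Tulahuen C4 | input = 5,000 NIH/3T3 host cells per well | buffer or medium = DMEM plus 2% FBS | timing = 3 h host attachment, then at least 90 h co-culture | measured by = GalScreen luminescence, 60 min | evaluation = luminescence reflecting intracellular parasite burden, expressed as percent inhibition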
CSC inhib = cancer stem cell viability inhibitors, primary screen, luminescence; cancer stem cell-like cells viability; inhibition, % at 7.5 µM; 1.1% of 300,000 active; AID 2717, 2010; in the data active means inhibition above about 75%; inconclusive means no clear call, values can overlap the other calls; tested in HMLE shEcad cells
UPR XBP1 act = activators of adaptive XBP1 UPR arm, primary screen, cell-based, CHO-XBP1 luciferase reporter, luminescence, uHTS; activation, % at 20 µM; AID 463104, 2010; 0.33% of 330,000 active; IRE1-XBP1 UPR activation; percent of tunicamycin response, DMSO as zero;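 active means versus positive control, 20 µM dose yields 30% or more activation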;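 further: 100% = tunicamycin at 10 µg/mL and 0% = DMSO only wells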
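incubation = overnight seeding at 37 °C, 6 h compound treatment at 37 °C | assay system = CHO-XBP1 cells stably carrying IRE1-XBP1-driven luciferase reporter | input = 1000 cells per well | detection = luciferase luminescence | dosing = single point, 20 µM final compound, 1% DMSO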
Beta cell apopt = inhibitors of cytokine-induced beta cell apoptosis, primary screen, luminescence; INS-1E cytokine-induced death, ATP luminescence, 48 h; percent of positive-control rescue, neutral wells zero; 0.8% of 300,000 active; protection from apoptosis, % (test concentration not listed);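 active means Every replicate reaches about 75%, or at least half do and their mean reaches it too, limit read from the data; inconclusive means At least half of replicates reach the limit but their mean does not; inactive means Under half of replicates reach the limit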;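 further: 0% = cytokine-treated negative control wells and 100% = positive control rescue; higher means more ATP so stronger rescue from cytokine killing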
Mdm2 MdmX conf = Mdm2-MdmX complex disruptors, retested hits, confirmation, luminescence, single concentration. shares compounds with Mdm2 MdmX PPI. Mdm2-MdmX binding, luminescent assay. inhibition, % at 8 µM. 55% of 10,000 active. AID 489028, 2010; in the data active means inhibition above about 40%
Full FLuc ctr = full-length luciferase signal inhibition, confirmation, counter-screen for Mdm2/MdmX interaction inhibitor project, cell-based, single concentration, SaOS-2; SaOS-2 full-length luciferase counterscreen, luminescence; 77% of 6,200 active; shares compounds with Mdm2 MdmX PPI; inhibition, % at 8 µM;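 active means mean inhibition at 8 µM reaching about 37%, which flags the compound as non-specific, limit read from the data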;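 further: p53-null SaOS-2 cells with luciferase driven by a doxycycline-inducible promoter; compound on cells about two nights before reading with doxycycline added after day one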
Active calls of the source: *; ? = inconclusive; · = no result shown; + = active, no number. Most compounds without a hit are left out; they make up all but 5% or so of the library.

SMILES | CHOP UPR activ | Mdm2 MdmX PPI | T cruzi inh | CSC inhib | UPR XBP1 act | Beta cell apopt | Mdm2 MdmX conf | Full FLuc ctr
CN(C)CCCN(Cc1cc2cc3c(cc2[nH]c1=O)OCO3)C(=S)Nc1cccc(Cl)c1 | 1 | 59* | 20 | · | -1 | -6 | 29 | ·
CCOC(=O)C1(Cc2cccc(OC)c2)CCN(Cc2cccnc2)CC1 | 1 | -1 | -6 | -1 | -2 | · | · | ·
COc1ccc(S(=O)(=O)Nc2cccc3ccc(O)cc23)cc1 | -1 | 60* | -3 | 60 | 2 | 9 | 57* | 52*
C=CCC[C@H](Cc1ccc(F)cc1)C(=O)OC[C@@H](Cc1c[nH]c2ccccc12)NC(=O)[C@H](CC=C)CC(=O)N(CCO)Cc1ccccc1 | 23 | 94* | · | 92* | -5 | -13 | 34 | ·
Cc1ccc(NC(=S)N=Nc2c(O)[nH]c3ccccc23)cc1 | 4 | 65* | 68* | 53 | 0 | · | 52* | 67*
Cc1ccc(NS(=O)(=O)c2ccc(Cl)c(C(=O)Nc3ccccc3-c3nc4ccccc4[nH]3)c2)cc1C | 2 | 61* | 68* | + | 2 | 10 | 77* | 51*
Cc1ccc(C(=O)N/C(=C\c2cccs2)C(=O)NCCCN2CCOCC2)cc1 | 0 | 21 | -7 | -16 | 1 | -10 | · | ·
Cc1cccc(CN2CCC(C(=O)Nc3cccc(-c4cccc(F)c4)c3)CC2)n1 | 1 | 38 | 12 | -11 | -6 | 2 | · | ·
COCc1cc(CN(C)C(=O)c2oc3c(F)cccc3c2C)[nH]n1 | 5 | 5 | -7 | -1 | 1 | -12 | · | ·
O=C(Nc1ccc2oc(=O)ccc2c1)c1ccc(-c2ccccc2[N+](=O)[O-])o1 | 6 | 62* | 1 | 15 | 9 | 28 | -8 | ·
CN(C)S(=O)(=O)c1ccc(Cl)c(NC(=O)COC(=O)/C=C/c2cnc3ccccc3n2)c1 | 3 | -5 | -14 | 1 | 4 | -4 | · | ·
O=C(Nc1cccc(C(F)(F)F)c1)c1cccc(NS(=O)(=O)c2ccc(O)c(C(=O)O)c2)c1 | 0 | -10 | -11 | -6 | 1 | -12 | · | ·
COc1cc(/C=C2\C(=O)N(c3ccc(NC(C)=O)cc3)N=C2c2ccccc2)ccc1O | -3 | 14 | -26 | 9 | -6 | -2 | · | ·
Cc1ccc2nc(C)cc(Nc3ccc([N+](=O)[O-])cc3)c2c1 | · | · | -46 | -11 | · | · | · | ·
C=CCc1cccc([C@@H]2[C@@H](C)CC[C@H]3C(=O)N4[C@@H](c5cc(OC)c(OC)c(OC)c5)c5[nH]c6ccccc6c5C[C@H]4C(=O)N23)c1 | 1 | 71* | 47 | 17 | -3 | 3 | 63* | 60*
CCN1CCN(c2cc(C)c3cc(NC(=S)NCCN(C)C)ccc3n2)CC1 | 1 | -12 | 26 | -5 | 5 | -5 | · | ·
Cc1c(C)c2cccnc2c2ncccc12 | 10 | 85* | · | · | 1 | 100* | 87* | 17
CCCNC(=O)c1nnsc1S(=O)c1ccc(Cl)cc1 (stereo not drawn) | -11 | 97* | 67* | · | -8 | · | 100* | 2
CCc1ccccc1NC(=O)CNCC(=O)Nc1ccccc1CC | 2 | 14 | -5 | -4 | -2 | 0 | · | ·
Cc1ccc(C(C(=O)NCc2ccc(F)cc2)N(Cc2ccco2)C(=O)c2snc(C(N)=O)c2N)o1 (stereo not drawn) | 6 | 18 | 6 | · | 1 | -2 | · | ·
O=C1C(Cc2ccccc2)Nc2ncnc(N3CCc4ccccc4C3)c2N1Cc1ccc(Cl)cc1 (stereo not drawn) | 18 | 56* | 43 | 67 | 5 | 17 | 49* | 57*
Cc1ccc2[nH]c(C(=O)N/N=C/c3ccccc3O)c(C)c2c1 | 7 | 59* | 70* | 38 | 3 | 86* | 78* | 25
CC(=O)c1ccc(OCCCC(=O)NNC(=O)c2ccccn2)cc1 | 2 | 63* | · | · | 1 | -1 | 6 | ·
Cc1ccc(-c2cc(=O)c3cc(F)ccc3[nH]2)cc1 | 3 | -3 | -14 | 5 | 3 | 7 | · | ·
Cc1cccc(C)c1OCc1nnc(SCC(=O)Nc2cccc(C(=O)N3CCOCC3)c2)n1C | -2 | 53* | 3 | -16 | -1 | 6 | 7 | ·
SMILES | CHOP UPR activ | Mdm2 MdmX PPI | T cruzi inh | CSC inhib | UPR XBP1 act | Beta cell apopt | Mdm2 MdmX conf | Full FLuc ctr
COc1cccc(-c2nnc3sc(-c4ccc(C)cc4)nn23)c1 | 0 | 56* | -60 | 15 | 5 | 6 | 60* | 47*
CCOC(=O)c1c(C)nc2sc(C(=O)Nc3ccccc3)c(N)c2c1-c1ccc(OC)cc1 | 8 | 59* | 27 | -9 | 4 | 36 | 35 | ·
CNC(=O)/C(C#N)=C/c1c(N2CCN(c3ccc(OC)cc3)CC2)nc2c(C)cccn2c1=O | 1 | -4 | 12 | -16 | -6 | 2 | · | ·
CCOc1ccccc1CNC(=O)c1cc2oc3ccccc3c2n1CC | -1 | 93* | 26 | 49 | 5 | 6 | 89* | 26
CSCCC(NS(=O)(=O)c1ccc(C)cc1)C(=O)NC1CCCCCC1 (stereo not drawn) | -4 | 15 | 7 | 2 | -3 | -2 | · | ·
Cc1ccc(-c2csc(NC(=O)CSc3nc4ccccc4c(=O)n3CCCN(C)C)n2)cc1 | 4 | 49 | 29 | 15 | 4 | 6 | · | ·
CC(C)(C)OC(=O)N[C@@H](COCc1ccccc1)C(=O)N[C@@H](CO)[C@H](O)[C@@H]1C[C@@H]1C(=O)NC1CCCCC1 | 1 | -20 | 1 | -19 | 5 | -4 | · | ·
COc1cc(/C=C2\CCC/C(=C\c3ccc(O)c(OC)c3)C2=O)ccc1O | 25 | 100* | -10 | 100* | 16 | -24 | 89* | 22
CN(CC(=O)Nc1ccccc1Cl)C(=O)c1ccc(-c2cccc(C(F)(F)F)c2)o1 | 1 | -11 | 10 | · | 1 | -1 | · | ·
COc1ccccc1/C=C/C1(C(=O)NC2CCCC2)CC(=O)N1c1ccc(F)cc1 (stereo not drawn) | -1 | 70* | 8 | ? | 13 | 8 | 89* | 49*
Cc1nc(NC(=O)c2cccs2)ccc1Br | 2 | -204 | -13 | -14 | -1 | 5 | · | ·
